Variants at the floor of the assay were thinned out.
B1: tRNA (parent)
chain: GUUCCGUUGGCGUAAUGGUAACGCGUCUCCCUCCUAAGGAGAAGACUGCGGGUUCGAGUCCCGUACGGAACG

Variants of: B1
Assay: yeast fitness relative to wild type (ratio to wild type); higher = fitter; tRNA-Arg(CCU), competitive growth, 37 C, YPD
In short: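 For this measurement, the tRNA-Arg(CCU) gene was varied by chemical synthesis at a 3% per-site mutation rate across 69 sites, and each variant was placed at the native genomic locus in Saccharomyces cerevisiae. The pooled strains went through a 24-hour competition in YPD at 37°C in six parallel replicates, with amplicons from start and end populations read by 100-nucleotide paired-end sequencing. Darwinian fitness relative to wild type followed from the change in each genotype's frequency. Genotypes needed ≥ 100 starting reads, and estimates < 0.5 were set to 0.5.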
C27U C29U C55A G58A gave a yeast fitness of at most 0.5.
For U28C G41C C49A, the yeast fitness was at most 0.5.
With U28C G41C C49G the yeast fitness was at most 0.5.
Variant C29U A40C C49G G63A has a yeast fitness of at most 0.5.
Variant U28C C31U G50C C55U C60G G63A C66U has a yeast fitness of at most 0.5.
In the case of C27U A43U, the yeast fitness is reported as 1.06.
U28C C29A A69U showed a yeast fitness of 0.559.
For C29A G41A A43C, the yeast fitness was 0.55.
U28A A42C showed a yeast fitness of 0.797.
U28A A42U gave a yeast fitness of 0.812.
Variant C29G G48C U59A has a yeast fitness of at most 0.5.
With C27U U28G A40C G51A the yeast fitness was 0.543.
For C27U C31G A43C C49G G52C U59A G68A, the yeast fitness was at most 0.5.
With U28A C31G G48A G51C C55G the yeast fitness was 0.523.
U28C A42U A43G showed a yeast fitness of 0.597.
C29U C46G G51A G52A showed a yeast fitness of at most 0.5.
Variant U28A C34U A37U A45U A57G C61U has a yeast fitness of at most 0.5.
Variant C29A C33G has a yeast fitness of 0.616.
C29A C33U showed a yeast fitness of at most 0.5.
In the case of U28G G51U U64A C66U A69C, the yeast fitness is reported as at most 0.5.
In the case of C27U U35G A40C A57C G67U, the yeast fitness is reported as 0.612.
Variant U28A C30G U59C has a yeast fitness of at most 0.5.
C29U C31A G38C C60A gave a yeast fitness of at most 0.5.
Work on C29G C30G G63A yielded a yeast fitness of 0.607.
In the case of C29G C49G G50C C62G A69U, the yeast fitness is reported as 0.506.
With C29U A70C the yeast fitness was 0.867.
For C29G G38C G44A, the yeast fitness was 0.668.
Variant C27U U53C G63A has a yeast fitness of at most 0.5.
Work on C29G C30G C49U yielded a yeast fitness of 0.66.
In the case of C27U C34U U47C U53G A69U, the yeast fitness is reported as at most 0.5.
U28G G41C U64C gave a yeast fitness of 0.521.
In the case of U28G C49U A69U, the yeast fitness is reported as 0.804.
For C27U U32C C46G, the yeast fitness was 0.765.
Work on C27U C31A U35C C55G C66U A70C yielded a yeast fitness of at most 0.5.
U28C G38C showed a yeast fitness of 0.579.
C29U C33A A36C A42C A45G gave a yeast fitness of at most 0.5.
In the case of C29A C33G C61U C66U, the yeast fitness is reported as at most 0.5.
Work on U28C C30A G39A C66U yielded a yeast fitness of 0.594.
With C29U A42U A43U U54C C55G the yeast fitness was at most 0.5.
For C27U G41C U53A C62U, the yeast fitness was at most 0.5.
With U28G G58C the yeast fitness was 0.771.
For C29U A37U C46U U59G, the yeast fitness was at most 0.5.
In the case of C29U C30U C49G, the yeast fitness is reported as 0.731.
Work on C27U C55A A69C yielded a yeast fitness of 0.573.
Work on C29G C34U C62U yielded a yeast fitness of at most 0.5.
For U28C U47A C49U G63C, the yeast fitness was 0.683.
For U28C G52A, the yeast fitness was 0.836.
In the case of U28C G52C, the yeast fitness is reported as 0.668.
With C29A C34U G48C A57U the yeast fitness was at most 0.5.
In the case of U28C C33G G38A, the yeast fitness is reported as at most 0.5.
Variant C29A C46U C55A has a yeast fitness of 0.572.
For C29G G67A, the yeast fitness was 0.565.
U28G G51C C55G showed a yeast fitness of at most 0.5.
U28A A37G G51C A57C showed a yeast fitness of at most 0.5.
Work on U28C G39C G44C yielded a yeast fitness of 0.529.
U28A C33G C49G G50U gave a yeast fitness of at most 0.5.
C29G C34U gave a yeast fitness of 0.561.
Work on C29G C34A yielded a yeast fitness of 0.585.
C29G C33G U35G G44A G67A showed a yeast fitness of at most 0.5.
U28G C62G showed a yeast fitness of 0.587.
Variant C29G G38A G44A C46U C62G has a yeast fitness of at most 0.5.
Work on C29G A37U C55G yielded a yeast fitness of 0.549.
U28G C31G G39A showed a yeast fitness of 0.578.
Work on C29G C31G C49G C61G yielded a yeast fitness of at most 0.5.
Variant C29U A45U U47C U54A has a yeast fitness of at most 0.5.
For C29U C33U C66U G67A, the yeast fitness was 0.598.
Variant C27U G41C A65C has a yeast fitness of 0.588.
Work on C29U C49A yielded a yeast fitness of 0.592.
With U28A C34U A40U A45U C60A the yeast fitness was 0.706.
In the case of U28C A42U A69U, the yeast fitness is reported as 0.74.
C29U G38A G48C A57G gave a yeast fitness of at most 0.5.
In the case of C27U A43U C55U, the yeast fitness is reported as 0.592.
U28C G67U gave a yeast fitness of 0.914.
Work on C27U C30U A42C C55U A70G yielded a yeast fitness of at most 0.5.
With U28G C29A C55A the yeast fitness was at most 0.5.
For C29A A37G G67C, the yeast fitness was 0.62.
Variant C29G C55G A57G A69G has a yeast fitness of 0.606.
Variant C29G C49A G67C has a yeast fitness of at most 0.5.
With C27U A40G G44A C62A the yeast fitness was 0.51.
C27U A40G G44A C62U gave a yeast fitness of at most 0.5.
For U28C U35G A36C A65G C66A, the yeast fitness was at most 0.5.
C27U A65C showed a yeast fitness of 1.02.
Variant C27U A65G has a yeast fitness of 0.975.
With C29U C31A A43G G67C the yeast fitness was at most 0.5.
Work on C29A A57G A65C yielded a yeast fitness of at most 0.5.
Variant U28C G39A A40U A42G has a yeast fitness of at most 0.5.
Variant C27U C30U C34G A37C A69C has a yeast fitness of at most 0.5.
With C27U C31G A40G the yeast fitness was at most 0.5.
Work on C29G C55G A70G yielded a yeast fitness of at most 0.5.
With U28C C31A C34G A45U the yeast fitness was at most 0.5.
Variant C27U U28C C49U U54A A57C U59C has a yeast fitness of 0.706.
In the case of U28G A70U, the yeast fitness is reported as 0.842.
Variant C27U A57G C60U has a yeast fitness of at most 0.5.
With U28C A40U C55A the yeast fitness was at most 0.5.
C27U C34U A69U gave a yeast fitness of 0.528.
Work on C29A C31U A43U yielded a yeast fitness of 0.506.
Variant U28G C46A C61G has a yeast fitness of at most 0.5.
Work on U28G C29U G50C yielded a yeast fitness of at most 0.5.
C29U C31A gave a yeast fitness of 0.609.
For C27U C31A U53A, the yeast fitness was at most 0.5.
For C29A G39C G58A, the yeast fitness was 0.905.
Variant C29A G38A U54C A69U has a yeast fitness of at most 0.5.
C29A A70G showed a yeast fitness of 0.723.
U28G C55A gave a yeast fitness of 0.572.
With U28C C34U the yeast fitness was 0.71.
In the case of C29G C30G A36G A65C, the yeast fitness is reported as 0.505.
In the case of U28A C55G C62U, the yeast fitness is reported as at most 0.5.
U28G A43U showed a yeast fitness of 0.948.
In the case of C29A G44C, the yeast fitness is reported as 0.778.
Variant C29G U32C G51A has a yeast fitness of 0.723.
In the case of C29U A40U G41C, the yeast fitness is reported as at most 0.5.
U28C C30U A69U gave a yeast fitness of 0.598.
Variant C29A C30U C34U C61U C66A has a yeast fitness of at most 0.5.
With U28A G63A the yeast fitness was 0.849.
Work on U28C C62G C66G yielded a yeast fitness of at most 0.5.
For C29G U35C C55G A57G, the yeast fitness was at most 0.5.
With C27U G38A U59G U64C A65U the yeast fitness was at most 0.5.
C27U C29G gave a yeast fitness of 0.58.
C29U A43G gave a yeast fitness of 0.883.
Work on U28C U32C C46G yielded a yeast fitness of 0.722.
In the case of C27U A37U A69C, the yeast fitness is reported as 0.608.
C29A C30U A42U gave a yeast fitness of at most 0.5.
For U28G C60A, the yeast fitness was 0.53.
C29A C46A C49A gave a yeast fitness of at most 0.5.
C29A C31U C34A A36G G56C showed a yeast fitness of at most 0.5.
C27U A37G C55U gave a yeast fitness of at most 0.5.
C27U C46U A57G showed a yeast fitness of 0.679.
For U28A U64C, the yeast fitness was 0.834.
Variant C27U G50C A65C has a yeast fitness of at most 0.5.
U28C A36C U47A G58C G67U showed a yeast fitness of at most 0.5.
With C29G U53C U54G the yeast fitness was 0.509.
In the case of C27U G48C A57C, the yeast fitness is reported as at most 0.5.
Variant C29G G63A has a yeast fitness of 0.646.
For C27U A45U G52A, the yeast fitness was 0.63.
In the case of C29G A36C G41A G50A U53C, the yeast fitness is reported as at most 0.5.
With U28A C31U U32A G52A A57U C60U A65G G68A the yeast fitness was at most 0.5.
C29G C33A C34G gave a yeast fitness of at most 0.5.
U28G U64C showed a yeast fitness of 0.864.
Work on U28G U64A yielded a yeast fitness of 0.65.
U28A G50U showed a yeast fitness of 0.622.
C29U A43C A69U showed a yeast fitness of 0.673.
Variant C29G U47C has a yeast fitness of 0.75.
Work on C29A A37G C55A yielded a yeast fitness of at most 0.5.
Work on C27U G44C G58C yielded a yeast fitness of 0.655.
With C29U A36U C49U the yeast fitness was at most 0.5.
C29G C61A showed a yeast fitness of at most 0.5.
With U28A U35A the yeast fitness was 0.584.
Variant U28G G44C G48C has a yeast fitness of 0.556.
C27U A36C A42U C46U C62U G63A showed a yeast fitness of at most 0.5.
U28G A57U G63A showed a yeast fitness of 0.874.
Work on U28A C30U A57G yielded a yeast fitness of 0.651.
With C27U G52C the yeast fitness was 0.7.
Variant C27U G52A has a yeast fitness of 0.7.
C27U C61U showed a yeast fitness of 1.01.
Work on U28A C33G A36U A40G A70G yielded a yeast fitness of at most 0.5.
C27U G41A gave a yeast fitness of 0.939.
With C29A A37C the yeast fitness was 0.597.
C29A C49U G63A showed a yeast fitness of at most 0.5.
Work on C29G G44C C49G A57C yielded a yeast fitness of 0.598.
Work on C29G C46A yielded a yeast fitness of 0.661.
In the case of C29G A37C, the yeast fitness is reported as 0.56.
Work on C27U U28A A37G C49U A57C G58C yielded a yeast fitness of 0.683.
With C29G A40U C66G the yeast fitness was 0.551.
For U28A A40U C61A G68A, the yeast fitness was at most 0.5.
For U28A U32G C55G, the yeast fitness was 0.505.
C29A C31U A43C G44C A65U gave a yeast fitness of at most 0.5.
With C29A C33U C61U A69U the yeast fitness was at most 0.5.

Reference: the RNAGym collection of RNA variant scans (doi:10.1126/science.aae0568)
